Test results published in ChEMBL document CHEMBL4261557, “MAO inhibitory activity of bromo-2-phenylbenzofurans: synthesis, in vitro study, and docking calculations” (Medchemcomm, 2017).

Assays:
Homo sapiens = species on record: Homo sapiens; assay: Selectivity index, ratio of IC50 for recombinant human MAO-A expressed in baculovirus infected insect cells to IC50 for recombinant human MAO-B expressed in baculovirus infected insect cells
Summary of the method: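 Ratio of IC50 against hMAO-A to IC50 against hMAO-B, both measured by the Amplex Red/p-tyramine fluorimetric assay with recombinant enzymes from insect cells.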

SH-SY5Y = assay: Cytotoxicity against human SH-SY5Y cells assessed as reduction in cell viability at 1 to 10 uM after 24 hrs by MTT assay; assay type: cell-based
Summary of the method: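 SH-SY5Y neuroblastoma cells seeded at 1.106 mL–1, incubated overnight, then exposed 24 h to compound at 1 or 10 μM in 1% DMSO; 1% DMSO as negative control. MTT (5 mg ml–1 in PBS, 10%) added for 2 h at 37 °C, crystals dissolved in DMSO, absorbance 540 nm; viability = treated/control absorbance × 100. Mean ± S.E.M., ≥5 cultures.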

[1] = biological target: T1, Amine oxidase [flavin-containing] A (Homo sapiens, UniProt P21397); assay: (§1) Inhibition of recombinant human MAO-A expressed in baculovirus infected insect cells assessed as reduction in H2O2 production using p-tyramine as substrate pretreated for 15 mins followed by substrate addition and measured over 15 mins by Amplex red reagent based fluorimetric assay
T1 sequence (P21397 whole entry): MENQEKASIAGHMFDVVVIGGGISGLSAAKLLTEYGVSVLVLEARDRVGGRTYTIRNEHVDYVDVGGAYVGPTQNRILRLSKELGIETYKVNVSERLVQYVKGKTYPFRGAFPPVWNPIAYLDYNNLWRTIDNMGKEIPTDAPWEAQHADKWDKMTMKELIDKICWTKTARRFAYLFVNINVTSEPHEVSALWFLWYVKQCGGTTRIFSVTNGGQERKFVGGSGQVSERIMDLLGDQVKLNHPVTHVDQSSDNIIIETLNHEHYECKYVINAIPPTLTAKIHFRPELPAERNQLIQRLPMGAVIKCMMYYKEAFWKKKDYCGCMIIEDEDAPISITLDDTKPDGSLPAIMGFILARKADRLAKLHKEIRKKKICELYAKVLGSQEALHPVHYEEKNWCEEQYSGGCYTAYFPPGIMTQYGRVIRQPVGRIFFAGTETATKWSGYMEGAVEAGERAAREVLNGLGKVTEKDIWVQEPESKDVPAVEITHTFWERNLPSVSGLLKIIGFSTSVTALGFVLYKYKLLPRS

[2] = biological target: T2, Amine oxidase [flavin-containing] B (Homo sapiens, UniProt P27338); assay: biochemical
T2 sequence (P27338 whole entry): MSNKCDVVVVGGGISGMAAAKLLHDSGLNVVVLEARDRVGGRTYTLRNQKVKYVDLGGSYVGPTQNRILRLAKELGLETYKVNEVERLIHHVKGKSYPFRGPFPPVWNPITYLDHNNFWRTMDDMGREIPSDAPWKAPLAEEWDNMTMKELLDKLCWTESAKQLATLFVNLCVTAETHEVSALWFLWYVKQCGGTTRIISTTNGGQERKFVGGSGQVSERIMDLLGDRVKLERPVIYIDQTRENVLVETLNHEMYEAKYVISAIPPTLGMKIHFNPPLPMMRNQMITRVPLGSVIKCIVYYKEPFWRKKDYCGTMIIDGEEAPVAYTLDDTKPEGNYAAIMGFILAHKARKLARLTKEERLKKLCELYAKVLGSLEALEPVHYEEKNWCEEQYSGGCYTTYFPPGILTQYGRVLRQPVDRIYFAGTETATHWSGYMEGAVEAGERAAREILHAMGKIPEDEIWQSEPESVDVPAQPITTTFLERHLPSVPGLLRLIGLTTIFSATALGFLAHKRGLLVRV

[3] = biological target: T1, Amine oxidase [flavin-containing] A; assay: as §1, with “production at 100 uM” for “production”, “assay relative to control” for “assay”; details: 0.25 h
[4] = biological target: T2, Amine oxidase [flavin-containing] B; assay: as §1, with “MAO-B” for “MAO-A”, “production at 100 uM” for “production”, “assay relative to control” for “assay”; details: 0.25 h
Summary of the method: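 hMAO-B from baculovirus-infected BTI-TN-5B1-4 insect cells, 7.5 μg protein, matched to 165 pmol p-tyramine/min. Preincubated with inhibitor in 0.05 M phosphate buffer pH 7.4, 15 min at 37 °C. Started with 200 μM Amplex Red, 1 U mL–1 HRP, 1 mM p-tyramine (final). Fluorescence (ex 545/em 590 nm) over 15 min at 37 °C, minus no-enzyme background; percent inhibition at 100 μM.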

Row | Structure (SMILES) | IC50 [1] | IC50 [2] | inhibition at 100 µM [3] | inhibition at 100 µM [4] | Ratio IC50 (Homo sapiens) | Activity (SH-SY5Y)
1 | Cc1ccc2oc(-c3cccc(Br)c3)cc2c1 | > 100 µM | 250 nM |  |  | > 400 | Non-Toxic
2 | Cc1ccc2oc(-c3ccccc3Br)cc2c1 | 11 µM | 200 nM |  |  | 55 | Non-Toxic
3 | Cc1ccc2oc(-c3ccccc3)cc2c1 | > 100 µM | 880 nM |  |  | > 114 | Non-Toxic
4 | Cc1cccc2cc(-c3ccccc3Br)oc12 | 100 µM | 9680 nM | 44.8% |  | 11.5 | Non-Toxic
5 | Brc1ccccc1-c1cc2ccccc2o1 | 8.12 µM | 1130 nM |  |  | 7.2 | Non-Toxic
6 | c1ccc(-c2cc3ccccc3o2)cc1 | > 100 µM | > 100000 nM |  |  |  | Non-Toxic
7 | Cc1cccc2cc(-c3ccccc3)oc12 | 100 µM | 10700 nM | 53.9% |  | 9.3 | Non-Toxic
8 | Cc1cccc2cc(-c3cccc(Br)c3)oc12 | > 100 µM | 3980 nM |  |  | > 25.2 | Non-Toxic

Continued, in another order:

Row | IC50 [1] | IC50 [2] | inhibition at 100 µM [3] | inhibition at 100 µM [4] | Structure (SMILES) | Ratio IC50 (Homo sapiens) | Activity (SH-SY5Y)
9 | > 100 µM | 340 nM |  |  | Brc1ccc(-c2cc3ccccc3o2)cc1 | > 294 | Non-Toxic
10 | 100 µM | 950 nM | 46.8% |  | Cc1cccc2cc(-c3ccc(Br)cc3)oc12 | 95.2 | Non-Toxic
11 | 100 µM | 1170 nM | 51% |  | Brc1cccc(-c2cc3ccccc3o2)c1 | 85.5 | Non-Toxic
12 | > 100 µM | 100000 nM |  | 46.1% | Cc1ccc2oc(-c3ccc(Br)cc3)cc2c1 |  | Non-Toxic
